# OX1R antag-1 – blocks the human orexin 1 receptor; O43613; inhibition, % at 6.6 µM; OX1R-expressing cells, FRET antagonist read-out; hit rate 1.8% among 330,000; in the data active = inhibition mostly above about 38%, no sharp cut-off; inactive = mostly below about 40%;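 also: 0% = agonist challenge alone and 100% = reference antagonist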
# GPR7 antagonist – antagonists of human GPR7 (neuropeptides B/W receptor 1); P48145; GPR7-expressing cells, fluorescence antagonist assay; inhibition, % at 4.4 µM; hit rate 1.1% among 290,000; in the data active = inhibition above about 16%, passing the limit was not always enough;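 also: cells stimulated with the agonist NPW; 0% = agonist with vehicle and 100% = vehicle without agonist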
# Target sequence (P48145 whole entry, looked up): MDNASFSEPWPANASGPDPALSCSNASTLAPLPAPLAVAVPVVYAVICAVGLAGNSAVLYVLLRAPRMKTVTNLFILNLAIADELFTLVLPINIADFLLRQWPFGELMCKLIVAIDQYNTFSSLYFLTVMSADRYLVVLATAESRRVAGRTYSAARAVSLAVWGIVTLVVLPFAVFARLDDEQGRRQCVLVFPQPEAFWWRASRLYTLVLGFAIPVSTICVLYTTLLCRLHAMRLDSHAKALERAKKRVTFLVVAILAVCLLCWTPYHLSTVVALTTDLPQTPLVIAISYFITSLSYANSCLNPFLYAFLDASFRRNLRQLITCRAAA
# TAAR1 antag – antagonists of human TAAR1. inhibition, % at 3 µM. CHO RD-HGA16 TAAR1, Fluo-8 calcium fluorescence, antagonist. Q96RJ0. AID 624466. hit rate 1.5% among 360,000;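 active = inhibition above a per-plate cutoff, the mean inhibition of test compounds on that plate plus 3 SD, cut at about 49% in these data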;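 also: 0% = DMSO plus EC80 beta-PEA response and 100% = DMSO alone without agonist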
# Target sequence (Q96RJ0 whole entry, looked up): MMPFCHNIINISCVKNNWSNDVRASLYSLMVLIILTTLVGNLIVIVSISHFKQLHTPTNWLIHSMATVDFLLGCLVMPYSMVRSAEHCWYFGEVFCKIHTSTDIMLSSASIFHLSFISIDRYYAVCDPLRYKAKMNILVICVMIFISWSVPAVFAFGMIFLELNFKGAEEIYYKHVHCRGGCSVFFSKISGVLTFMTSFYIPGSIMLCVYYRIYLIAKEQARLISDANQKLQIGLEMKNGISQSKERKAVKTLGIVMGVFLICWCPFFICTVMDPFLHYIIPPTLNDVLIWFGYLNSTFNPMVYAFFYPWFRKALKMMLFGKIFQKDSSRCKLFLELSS
#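 Test system: RD-HGA16 CHO cells with stable hTAAR1 and Gα16 / Probe or stimulus: EC80 β-phenethylamine stimulus / Times: seeding 17-24 h prior, 75-min 37 °C, 30-min RT dye loading / Detection: Fluo-8 calcium-sensitive fluorescence / Read-out basis: % inhibition scaled between DMSO and EC80 PEA controls / Repeats: singlicate, one well per test compound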
# CHO parental Ca – counter-screen for OX1R antagonists: effect in parental CHO cells; parental CHO-K1, ATP-induced calcium, Fluo-8 fluorescence; inhibition, % at 5.6 µM; hit rate 0.63% among 330,000;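 active = inhibition above that plate's mean sample inhibition plus 3 SD, cut at about 26% in these data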;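 also: 0% = ATP-challenged DMSO wells and 100% = DMSO wells without ATP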
#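 Material: Parental CHO cells | Reagent: ATP | Compound dosing: Single nominal dose of 5.6 µM per compound | Detection: Intracellular calcium via Fluo-8 no-wash fluorescent dye | Read-out: % inhibition of ATP-induced calcium mobilization | Benchmarks: Low control ATP plus DMSO, high control DMSO only | Replicates: Singlicate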
# OX1R antag-2 – antagonists of human orexin 1 receptor | AID 434989 | inhibition, % at 5 µM | CHO/OX1R cells, Fluo-8 calcium fluorescence, orexin A | hit rate 0.43% among 330,000;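 active = inhibition above its plate's threshold, mean inhibition of all tested compounds on the plate plus 3 SD, cut at about 37% in these data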;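 also: 0% = orexin A challenge wells and 100% = SB-334867-A antagonist wells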
# TAAR1 ag – human TAAR1 agonism | CHO RD-HGA16 TAAR1, Fluo-8 calcium fluorescence; vehicle wells 0%, saturating PEA agonist 100% | activation, % at 3 µM | Q96RJ0 | hit rate 0.99% among 360,000;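 active = activation above the mean activation of all test compounds in the run plus 3 SD, cut at about 38% in these data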
#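 Test system: RD-HGA16 (CHO) cells co-expressing Gα16 and hTAAR1 / Benchmarks: DMSO vehicle as 0%, PEA at EC100 as 100% / Repeats: no replicates (n 1) / Measure: % activation from peak over basal fluorescence ratio, DMSO-to-PEA scaled / Timing: 17-24 h plating, Fluo-8 75 min 37 °C, 30 min RT / Technique: kinetic Fluo-8 calcium fluorescence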
# GPR7 antag conf – human GPR7 antagonism, confirmation assay; inhibition, % at 4.4 µM; AID 1952; GPR7-expressing cells, calcium fluorescence antagonist mode; shares compounds with GPR7 antagonist; hit rate 52% among 2,400; in the data active = inhibition above about 24%;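 also: stimulated with the GPR7 agonist NPW; 0% = agonist plus vehicle and 100% = vehicle alone without agonist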
# MCHR1 antagonist – antagonizes human MCHR1, a GPR7 antagonist counter-screen; shares compounds with GPR7 antagonist; MCHR1-expressing cells, fluorescence antagonist assay; inhibition, % at 4.4 µM; hit rate 62% among 2,400; AID 2148; in the data active = inhibition above about 22%;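 also: 0% = vehicle with agonist and 100% = vehicle without agonist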
# * = called active by the depositor; x = not tested or not shown. Only some compounds are listed: those with a hit (about 4.5% of all), similar ones and a draw of the others.
SMILES,OX1R antag-1,GPR7 antagonist,TAAR1 antag,CHO parental Ca,OX1R antag-2,TAAR1 ag,GPR7 antag conf,MCHR1 antagonist
OCC1(Cc2ccc(Cl)cc2)CCN(CCCc2ccccc2)CC1,2,26*,-3,-14,-35,15,37*,31*
COC(=O)N(NC(=O)C(O)(c1ccccc1)c1ccccc1)c1ccccc1,16,26*,-17,-6,2,10,17,27*
CCOC(=O)CSc1nc2c(sc(=S)n2Cc2ccco2)c(=O)n1-c1ccccc1,18,22*,7,-24,-17,7,17,45*
COCCn1c(SCC(=O)Nc2ccccc2)nc2c(oc3ccccc32)c1=O,14,-12,5,-17,-32,1,x,x
C=CCn1c(SCc2c(C)noc2C)nc2ccccc2c1=O,11,26*,13,-13,-40,5,23,24*
Cc1cc2nc3c(=O)[nH]c(=O)[nH]c3nc2c([N+](=O)[O-])c1N,x,25*,8,x,x,13,13,4
COc1ccc(OC)c(NC(=O)c2cccc(NC(=O)c3ccccc3C(=O)O)c2)c1,11,-6,-7,-9,-26,0,x,x
COc1ccc([C@@H]2[C@@H]3C(=O)N(C(C)(C)C)C(=O)[C@@H]3[C@]3(C)C(=O)N(c4cccc(Br)c4)C(=O)N23)cc1,34,4,x,-25,-25,x,x,x
CCn1ncc([N+](=O)[O-])c1C(=O)NC1CCCCC1,3,-4,0,2,-5,0,x,x
Cc1ccccc1NC(=O)Cn1nnc(C(=O)NCc2ccco2)c1N,5,8,5,1,5,1,x,x
N#CC1=C(N)Oc2cc(N)ccc2C1c1ccc(F)cc1 (stereo unspecified),3,-4,-2,8,-10,14,x,x
COc1cc(/C=C(\C(=O)O)c2ccc(S(=O)(=O)N3CCCC3)s2)ccc1OCCC(C)C,x,x,-8,x,x,0,x,x
CCOC(=O)N/N=C/c1cn(CCCOc2ccccc2)c2ccccc12,8,27*,-1,-4,4,3,9,44*
Cc1cc(C(C)(C)C)cc(C)c1Cn1c2[n+](c3ccc(C(F)(F)F)cc31)CCCCC2,20,33*,-27,-6,-23,3,29*,32*
O=C(O)CCn1c2ccccc2c2nc3ccccc3nc21,49*,28*,5,-4,-8,7,10,2
Cc1cc2c(c(=O)o1)[C@@]1(C(=O)N(C)c3ccc([N+](=O)[O-])cc31)C1=C(CCCC1=O)O2,x,x,-5,x,x,1,x,x
CC(C)CNc1ncnc2c1ncn2[C@H]1CN(Cc2ccc(-c3ccccc3)cc2)C[C@@H](CO)O1,x,x,8,x,x,7,x,x
COc1cccc(C(=O)COc2cccc(NC(=O)c3cccc([N+](=O)[O-])c3)c2)c1,40,29*,68*,13,26,17,29*,69*
O=C(Nc1ccc(-n2nncc2-c2ccco2)cc1)c1cccc(F)c1,11,39*,35,-9,-3,4,62*,49*
Cc1cccc(N2CC(C(=O)OCC(=O)c3ccc(OC(=O)c4cccs4)cc3)CC2=O)c1C (stereo unspecified),10,30*,48,-6,-6,9,18,58*
CCc1cccc(CC)c1NC(=O)Cn1c(-c2ccc(F)cc2)noc1=O,32,27*,4,-18,-30,4,16,18
COc1cc(CNCCCN2CCOCC2)cc(Cl)c1OCC(=O)NC(C)(C)C,13,-9,-13,-13,-18,6,x,x
CC(CC(=O)c1ccccc1)=NCC(O)CN=C(C)CC(=O)c1ccccc1 (stereo unspecified),x,x,-24,x,x,-2,x,x
O=C(c1ccccc1Nc1ccc(SC(F)F)cc1)N1CCCCC1,10,9,9,-16,-30,2,x,x
CCOc1ccc(C(=O)O[C@H]2[C@H](Cc3ccccc3)NS(=O)(=O)[C@H]3C[C@@H]4C=C[C@]23O4)cc1,2,x,-8,-12,-22,4,x,x
SMILES,OX1R antag-1,GPR7 antagonist,TAAR1 antag,CHO parental Ca,OX1R antag-2,TAAR1 ag,GPR7 antag conf,MCHR1 antagonist
CC(=O)O[C@@H]1C[C@H]2C(C)(C)C(=O)C=C[C@]2(C)[C@H]2CC[C@@]3(C)[C@H](c4ccoc4)OC(=O)[C@H]4O[C@]43[C@@]21C,17,28*,20,-6,-19,21,42*,18
CC(C)C[C@H](NC(=O)[C@@H]1Cc2ccccc2CN1)C(=O)Nc1ccc(C(C)C)cc1,6,-5,6,-22,-32,6,x,x
COc1ccccc1-c1noc(CCC(=O)Nc2cc(C(F)(F)F)ccc2Cl)n1,24,23*,2,13,6,24,15,32*
COc1ccc(NC(=O)C2CCN(S(=O)(=O)c3ccc(N4CCCC4=O)cc3)CC2)cc1OC,4,-3,-5,-20,-17,0,x,x
NS(=O)(=O)c1ccc2nc(NC(=O)Nc3ccc(F)cc3)sc2c1,28,34*,8,10,4,17,50*,15
COc1cccc(NC(=O)CN(C)C(=O)c2cccc(S(=O)(=O)N3CCN(c4ccccc4)CC3)c2)c1,12,24*,-3,14,-2,6,16,39*
COc1ccc(C2Nc3ccccc3C(=O)N2Cc2ccco2)cc1CN1C(=O)c2ccccc2C1=O (stereo unspecified),22,10,3,-4,-9,0,x,x
COc1ccc(C(=O)Nc2nnc(S(=O)(=O)N(C)Cc3ccccc3)s2)cc1,16,41*,-10,-1,-6,1,22,31*
COc1ccc(S(=O)(=O)N(C(=O)C(C)C)c2ccc3oc(=O)sc3c2)cc1,-8,11,0,16,3,2,x,x
COc1cccc(-c2nnc(SCN3C(=O)c4ccccc4C3=O)n2C)c1,4,-7,0,-12,-24,5,x,x
O=C(Nc1ccc(C(F)(F)F)cc1)C1CCN(S(=O)(=O)c2ccc(N3CCCC3=O)cc2)CC1,4,23*,1,-7,-10,6,23,49*
CCC(C)(C(=O)NC1CCCC1)N(Cc1ccco1)C(=O)c1ccc2c(c1)OCO2 (stereo unspecified),11,31*,-4,-11,-30,4,37*,20
COc1ccc(NC(=O)c2cccc(Oc3ccc([N+](=O)[O-])cc3Cl)c2)cc1,12,34*,20,-12,-13,2,11,36*
COc1ccccc1CNS(=O)(=O)c1ccc(Cl)s1,27,23*,-2,-11,-7,5,2,10
C[C@@H]1ON(C)[C@H]2C[C@H]3c4[nH]c5c(-c6ccccc6)cccc5c4CCN3C(=O)[C@@H]12,x,x,28,x,x,7,x,x
CCOc1cccc(C=NNC(=O)C(=O)Nc2cccc(C(F)(F)F)c2)c1O,x,x,14,x,x,6,x,x

# Bioassay records as filed in PubChem.
